ChEMBL document CHEMBL5385870, “Amide containing NBTI antibacterials with reduced hERG inhibition, retained antimicrobial activity against gram-positive bacteria and in vivo efficacy” (Eur J Med Chem, 2023)
Values after ≈ are worked out from the molar mass of the structure shown. Active and inactive are the calls of the source. The calls are words filed in the database; no cut-off is given here.

Legend:
[1] = system: Acinetobacter baumannii; assay: Antimicrobial activity against Acinetobacter baumannii assessed as reduction in bacterial growth incubated for 20 hrs by broth microdilution analysis; format: functional
[2] = system: Staphylococcus aureus; assay: Antimicrobial activity against cefoxitin/ciprofloxacin/clindamycin/erythromycin/tetracycline/thiamulin/trimethoprim-resistant Staphylococcus aureus assessed as reduction in bacterial growth incubated for 20 hrs by broth microdilution analysis; format: functional
In short: (§1)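 MIC was determined by broth microdilution per CLSI/EUCAST. Inoculum was 10^5 CFU/mL in cation-adjusted Mueller-Hinton broth with TES, with compounds in DMSO, incubated 20 h at 35 °C. MIC was read visually as the lowest concentration without turbidity. Tetracycline was the plate control.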

[3] = system: Staphylococcus aureus; assay: Antimicrobial activity against Staphylococcus aureus ATCC 29213 assessed as reduction in bacterial growth incubated for 20 hrs by broth microdilution analysis; format: functional; in short: as §1
[4] = target: DNA topoisomerase 2-alpha (Homo sapiens) (UniProt P11388); assay: Inhibition of human DNA topoisomerase 2-alpha assessed as residual activity at 100 uM incubated for 30 mins relative to control
[5] = system: Staphylococcus aureus; assay: Antimicrobial activity against cefoxitin/gentamicin/kanamycin/rifampicin/streptomycin/sulfamethoxazole/tetracycline-resistant Staphylococcus aureus assessed as reduction in bacterial growth incubated for 20 hrs by broth microdilution analysis; format: functional; in short: as §1
[6] = system: Staphylococcus aureus; assay: Bactericidal activity against methicillin-resistant Staphylococcus aureus ATCC 43300 at 8 times MIC measured for 24 hrs by time-kill kinetics based analysis; format: functional, organism-based
[7] = target: Voltage-gated inwardly rectifying potassium channel KCNH2 (Homo sapiens, UniProt Q12809); assay: Inhibition of hERG fluorescence polarization assay; format: toxicity
[8] = system: Staphylococcus aureus; assay: Antimicrobial activity against multidrug-resistant Staphylococcus aureus assessed as reduction in bacterial growth incubated for 20 hrs by broth microdilution analysis; format: functional; in short: as §1
[9] = target: DNA gyrase (Escherichia coli, UniProt P0AES4+P0AES6); assay: Inhibition of Escherichia coli DNA gyrase supercoiling incubated for 30 mins in presence of ATP; format: protein-complex assay
In short: (§2)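 Gyrase supercoiling plate assay (triplex capture on streptavidin plates with immobilized biotinylated oligonucleotide): 1.5 U enzyme, 0.75 µg relaxed pNO1 plasmid, inhibitor in 10% DMSO/0.008% Tween-20, 37 °C 30 min, 30 µl. Buffer for E. coli: 35 mM Tris pH 7.5, 1 mM ATP; S. aureus: 40 mM HEPES-KOH pH 7.6, 2 mM ATP, 500 mM K-glutamate. Diamond dye fluorescence (ex 495/em 537 nm). Pre-screen 100 and 1 µM; IC50 from seven concentrations by four-parameter fit, mean of two runs.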

[10] = system: Staphylococcus aureus; assay: Antibacterial activity against Methicillin-resistant Staphylococcus aureus BAA-1717 infected in CD-1 mouse thigh infection model assessed as fold change in log 10 cfu at 40 mg/kg, ip incubated for 2 hrs post infection; format: functional
In short: (§3)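 Female CD-1 neutropenic mice received 2.0×10^5 CFU of MRSA BAA-1717 (TCH 1516) by intramuscular injection into the right thigh. Thighs were excised at 2 h (therapy start controls) or 26 h, homogenised and plated for CFU/g. Four mice per group.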

[11] = Induction of drug resistance methicillin-resistant Staphylococcus aureus measured after 14 passages incubated for 20 hrs by microbroth dilution method; format: functional
In short: (§4)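 For serial passage, MRSA was run through daily broth-microdilution MIC tests. Cells from the ½× MIC wells were harvested, adjusted to 10^5 CFU/mL and used to inoculate the next passage, for 14 days. Triplicates, with ciprofloxacin as comparator, and the experiment was repeated twice.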

[12] = system: Staphylococcus aureus; assay: Antibacterial activity against methicilin-resistant Staphylococcus aureus assessed as bacterial growth inhibition; format: functional
[13] = system: Pseudomonas aeruginosa; assay: Antimicrobial activity against Pseudomonas aeruginosa RDK 184 assessed as reduction in bacterial growth incubated for 20 hrs by broth microdilution analysis; format: functional
[14] = system: hERG; assay: Selectivity index, ratio of IC50 for inhibition of hERG fluorescence polarization assay to MIC for antimicrobial activity against multidrug-resisitant Staphylococcus aureus assessed as reduction in bacterial growth; format: toxicity; conditions: human; read-out: Selectivity Index
[15] = target: DNA gyrase (Staphylococcus aureus, UniProt P0A0K8+P20831); assay: Inhibition of Staphylococcus aureus DNA gyrase supercoiling incubated for 30 mins in presence of ATP; format: protein-complex assay; in short: as §2
[16] = system: Staphylococcus aureus; assay: Antibacterial activity against Methicillin-resistant Staphylococcus aureus BAA-1717 infected in CD-1 mouse thigh infection model assessed as reduction in bacterial load at 20 mg/kg, ip […]; format: functional; conditions: time 20 hrs
[17] = Acute toxicity in zebrafish embryos assessed as lethal concentration compound administered from 6 hrs post fertilization and measured after 120 hrs post fertilization; design: species or system Danio rerio; conditions: in vivo
In short: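 Wild-type AB zebrafish embryos in E3 medium at 28 °C were exposed by immersion from 6 hpf to 0.39–25 µg/mL (top dose 12.5 µg/mL for one compound), with DMSO at most 0.25%. Controls were 0.25% DMSO and 25 µg/mL doxorubicin. Embryos were inspected daily for death and toxicity signs through 120 hpf. Runs were in triplicate, with 24 embryos per concentration.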

[18] = Antimicrobial activity against Salmonella alachua RDK 030c assessed as reduction in bacterial growth incubated for 20 hrs by broth microdilution analysis; format: functional
[19] = system: HepG2; assay: Cytotoxicity against human HepG2 cells assessed as inhibition of cell growth at 50 uM incubated for 72 hrs by […]; format: functional; design: scale not given: the % may be the effect or the level left
In short: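 HepG2 in DMEM with 10% FBS, 2 mM glutamine, penicillin/streptomycin, 37 °C, 5% CO₂; seeded 8,000 cells/well, attached overnight, then treated 1.25–100 µM or vehicle for 72 h. Metabolic activity by CellTiter 96 Aqueous One (MTS) absorbance 492 nm.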

[20] = system: Staphylococcus aureus; assay: Antibacterial activity against Methicillin-resistant Staphylococcus aureus BAA-1717 infected in CD-1 mouse thigh infection model assessed as reduction in bacterial load at 40 mg/kg, ip […]; format: functional
[21] = system: Klebsiella pneumoniae; assay: Antimicrobial activity against Klebsiella pneumoniae assessed as reduction in bacterial growth incubated for 20 hrs by broth microdilution analysis; format: functional
[22] = system: Staphylococcus aureus; assay: Antibacterial activity against Methicillin-resistant Staphylococcus aureus BAA-1717 infected in CD-1 mouse thigh infection model assessed as fold change in log 10 cfu at 20 mg/kg, ip incubated for 2 hrs post infection; format: functional; in short: as §3
[23] = system: Staphylococcus aureus; assay: Bactericidal activity against methicillin-resistant Staphylococcus aureus ATCC 43300 measured for 8 hrs by time-kill kinetics based analysis; format: functional, organism-based
[24] = system: hERG; assay: Selectivity index, ratio of IC50 for inhibition of hERG fluorescence polarization assay to MIC for antimicrobial activity against Staphylococcus aureus ATCC 29213 assessed as reduction in bacterial growth; format: toxicity; conditions: human; read-out: Selectivity Index
[25] = Inhibition of Escherichia coli DNA topoisomerase 4 relaxation activity measured for 30 mins
In short: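 TopoIV relaxation plate assay: 1.5 U enzyme with 0.75 µg supercoiled pNO1 plasmid, inhibitor in 10% DMSO/0.008% Tween-20, 37 °C 30 min; E. coli buffer 40 mM HEPES-KOH pH 7.6 with 1 mM ATP, S. aureus buffer 50 mM Tris pH 7.5 with 1.5 mM ATP. Triplex capture, Diamond dye fluorescence 495/537 nm.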

[26] = system: Escherichia coli; assay: Antimicrobial activity against Escherichia coli ATCC 25922 assessed as reduction in bacterial growth incubated for 20 hrs by broth microdilution analysis; format: functional
[27] = target: Topoisomerase IV (Staphylococcus aureus, UniProt P0C1S7+P0C1U9); assay: Inhibition of Staphylococcus aureus DNA topoisomerase 4 relaxation activity measured for 30 mins; format: protein-complex assay
In short: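 TopoIV relaxation plate assay: 1.5 U enzyme with 0.75 µg supercoiled pNO1 plasmid, inhibitor in 10% DMSO/0.008% Tween-20, 37 °C 30 min; E. coli buffer 40 mM HEPES-KOH pH 7.6 with 1 mM ATP, S. aureus buffer 50 mM Tris pH 7.5 with 1.5 mM ATP.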

[28] = system: Escherichia coli; assay: Antimicrobial activity against multidrug-resistant Escherichia coli assessed as reduction in bacterial growth incubated for 20 hrs by broth microdilution analysis; format: functional; in short: as §1
[29] = system: Staphylococcus aureus; assay: Antibacterial activity against Methicillin-resistant Staphylococcus aureus BAA-1717 infected in CD-1 mouse thigh infection model assessed as fold change in log 10 cfu at 20 mg/kg, ip incubated for 26 hrs post infection; format: functional; in short: as §3
[30] = system: Staphylococcus aureus; assay: Antibacterial activity against Methicillin-resistant Staphylococcus aureus BAA-1717 infected in CD-1 mouse thigh infection model assessed as fold change in log 10 cfu at 40 mg/kg, ip incubated for 26 hrs post infection; format: functional; in short: as §3
[31] = system: Staphylococcus aureus; assay: Antibacterial activity against Staphylococcus aureus assessed as bacterial growth inhibition; format: functional
[32] = system: Enterococcus faecalis; assay: Antimicrobial activity against Enterococcus faecalis DRK 057 assessed as reduction in bacterial growth incubated for 20 hrs by broth microdilution analysis; format: functional
[33] = system: Staphylococcus aureus; assay: Bactericidal activity against methicillin-resistant Staphylococcus aureus at 8 times MIC measured for 8 hrs by time-kill kinetics based analysis; format: functional, organism-based
[34] = system: Escherichia coli; assay: Antimicrobial activity against Escherichia coli N43 assessed as reduction in bacterial growth incubated for 20 hrs by broth microdilution analysis; format: functional
[35] = system: Staphylococcus aureus; assay: Induction of drug resistance methicillin-resistant Staphylococcus aureus assessed as fold increase in MIC after 7 passages incubated for 20 hrs by microbroth dilution method; format: functional; in short: as §4
[36] = system: Escherichia coli; assay: Antimicrobial activity against Escherichia coli D22 assessed as reduction in bacterial growth incubated for 20 hrs by broth microdilution analysis; format: functional

DNA topoisomerase 2-alpha (Homo sapiens), sequence (P11388 whole entry): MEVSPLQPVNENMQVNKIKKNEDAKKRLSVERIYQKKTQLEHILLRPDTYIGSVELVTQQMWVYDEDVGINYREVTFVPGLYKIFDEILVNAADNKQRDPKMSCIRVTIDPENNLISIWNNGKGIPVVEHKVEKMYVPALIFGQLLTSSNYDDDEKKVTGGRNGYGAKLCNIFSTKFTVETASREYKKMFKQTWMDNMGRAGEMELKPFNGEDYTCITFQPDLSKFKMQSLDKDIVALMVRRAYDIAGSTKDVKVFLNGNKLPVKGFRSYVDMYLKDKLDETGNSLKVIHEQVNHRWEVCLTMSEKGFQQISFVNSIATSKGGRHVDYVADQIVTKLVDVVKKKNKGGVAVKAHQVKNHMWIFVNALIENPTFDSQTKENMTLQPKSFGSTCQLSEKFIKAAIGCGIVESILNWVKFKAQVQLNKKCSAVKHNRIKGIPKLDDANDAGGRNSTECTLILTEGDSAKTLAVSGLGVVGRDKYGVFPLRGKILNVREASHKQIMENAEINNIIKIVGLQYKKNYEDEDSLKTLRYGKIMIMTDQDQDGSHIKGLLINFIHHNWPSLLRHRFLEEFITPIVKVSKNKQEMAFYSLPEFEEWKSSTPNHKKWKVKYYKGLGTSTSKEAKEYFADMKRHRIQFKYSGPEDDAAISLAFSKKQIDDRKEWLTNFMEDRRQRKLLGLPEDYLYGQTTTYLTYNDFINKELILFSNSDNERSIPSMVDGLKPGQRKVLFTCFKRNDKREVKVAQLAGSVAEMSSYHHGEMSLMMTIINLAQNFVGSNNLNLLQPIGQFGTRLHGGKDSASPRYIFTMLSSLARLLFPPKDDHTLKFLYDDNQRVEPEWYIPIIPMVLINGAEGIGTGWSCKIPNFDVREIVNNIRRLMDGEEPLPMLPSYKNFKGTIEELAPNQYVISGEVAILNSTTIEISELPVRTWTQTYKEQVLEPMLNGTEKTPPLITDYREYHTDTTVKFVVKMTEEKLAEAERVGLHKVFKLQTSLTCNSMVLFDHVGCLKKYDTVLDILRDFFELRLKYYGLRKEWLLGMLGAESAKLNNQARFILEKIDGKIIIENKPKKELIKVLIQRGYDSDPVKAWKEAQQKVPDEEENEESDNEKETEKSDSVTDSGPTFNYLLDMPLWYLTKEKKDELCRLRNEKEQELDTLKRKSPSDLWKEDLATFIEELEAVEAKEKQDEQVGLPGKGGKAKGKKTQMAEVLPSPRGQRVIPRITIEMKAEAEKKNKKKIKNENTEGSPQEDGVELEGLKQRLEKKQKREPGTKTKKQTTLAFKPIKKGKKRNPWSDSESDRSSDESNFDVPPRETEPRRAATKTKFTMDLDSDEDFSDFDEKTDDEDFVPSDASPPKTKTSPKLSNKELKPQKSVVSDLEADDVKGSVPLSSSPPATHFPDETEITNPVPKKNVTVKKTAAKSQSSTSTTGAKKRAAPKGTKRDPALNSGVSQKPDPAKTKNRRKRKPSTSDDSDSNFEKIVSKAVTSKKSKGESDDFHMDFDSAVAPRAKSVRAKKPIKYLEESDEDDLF
DNA gyrase (Staphylococcus aureus, UniProt P0A0K8+P20831), sequence (P0A0K8 whole entry): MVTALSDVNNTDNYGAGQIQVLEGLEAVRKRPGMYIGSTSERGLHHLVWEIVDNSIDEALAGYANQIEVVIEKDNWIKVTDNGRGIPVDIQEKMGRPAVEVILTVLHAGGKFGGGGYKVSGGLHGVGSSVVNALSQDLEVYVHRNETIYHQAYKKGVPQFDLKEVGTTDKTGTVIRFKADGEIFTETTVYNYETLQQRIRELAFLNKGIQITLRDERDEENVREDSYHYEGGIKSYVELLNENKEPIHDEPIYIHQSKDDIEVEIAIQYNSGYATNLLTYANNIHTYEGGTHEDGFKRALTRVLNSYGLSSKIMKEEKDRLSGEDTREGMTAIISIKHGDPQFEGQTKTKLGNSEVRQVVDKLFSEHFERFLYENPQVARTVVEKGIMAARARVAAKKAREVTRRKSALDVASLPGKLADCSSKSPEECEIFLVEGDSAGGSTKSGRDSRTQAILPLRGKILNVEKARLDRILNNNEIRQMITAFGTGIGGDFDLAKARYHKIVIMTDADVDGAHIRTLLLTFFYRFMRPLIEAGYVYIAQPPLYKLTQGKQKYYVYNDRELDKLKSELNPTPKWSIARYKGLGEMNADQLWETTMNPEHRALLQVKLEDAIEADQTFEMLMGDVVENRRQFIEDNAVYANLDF
DNA gyrase (Staphylococcus aureus, UniProt P0A0K8+P20831), sequence (P20831 whole entry): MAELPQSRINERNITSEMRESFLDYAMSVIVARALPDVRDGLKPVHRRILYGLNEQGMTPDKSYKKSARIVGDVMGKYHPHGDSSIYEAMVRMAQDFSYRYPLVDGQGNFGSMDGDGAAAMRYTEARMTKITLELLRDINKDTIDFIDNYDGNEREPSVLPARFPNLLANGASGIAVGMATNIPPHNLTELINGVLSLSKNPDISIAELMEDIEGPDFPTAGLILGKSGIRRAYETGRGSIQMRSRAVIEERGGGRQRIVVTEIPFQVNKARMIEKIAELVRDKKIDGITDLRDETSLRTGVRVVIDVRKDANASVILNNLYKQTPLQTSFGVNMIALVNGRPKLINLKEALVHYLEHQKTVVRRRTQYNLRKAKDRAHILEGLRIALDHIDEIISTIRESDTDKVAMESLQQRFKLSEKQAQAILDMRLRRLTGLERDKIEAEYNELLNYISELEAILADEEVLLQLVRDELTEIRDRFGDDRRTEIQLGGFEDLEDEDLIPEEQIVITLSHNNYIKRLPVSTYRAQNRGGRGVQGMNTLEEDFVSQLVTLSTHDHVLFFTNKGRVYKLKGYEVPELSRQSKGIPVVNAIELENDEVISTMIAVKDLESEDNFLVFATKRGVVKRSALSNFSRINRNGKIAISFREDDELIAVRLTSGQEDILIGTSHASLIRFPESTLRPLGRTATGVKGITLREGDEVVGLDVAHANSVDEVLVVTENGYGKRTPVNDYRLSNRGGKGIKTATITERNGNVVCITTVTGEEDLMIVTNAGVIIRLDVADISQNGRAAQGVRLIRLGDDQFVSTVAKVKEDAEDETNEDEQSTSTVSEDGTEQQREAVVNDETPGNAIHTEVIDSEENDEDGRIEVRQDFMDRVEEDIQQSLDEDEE
Voltage-gated inwardly rectifying potassium channel KCNH2, sequence (Q12809 whole entry): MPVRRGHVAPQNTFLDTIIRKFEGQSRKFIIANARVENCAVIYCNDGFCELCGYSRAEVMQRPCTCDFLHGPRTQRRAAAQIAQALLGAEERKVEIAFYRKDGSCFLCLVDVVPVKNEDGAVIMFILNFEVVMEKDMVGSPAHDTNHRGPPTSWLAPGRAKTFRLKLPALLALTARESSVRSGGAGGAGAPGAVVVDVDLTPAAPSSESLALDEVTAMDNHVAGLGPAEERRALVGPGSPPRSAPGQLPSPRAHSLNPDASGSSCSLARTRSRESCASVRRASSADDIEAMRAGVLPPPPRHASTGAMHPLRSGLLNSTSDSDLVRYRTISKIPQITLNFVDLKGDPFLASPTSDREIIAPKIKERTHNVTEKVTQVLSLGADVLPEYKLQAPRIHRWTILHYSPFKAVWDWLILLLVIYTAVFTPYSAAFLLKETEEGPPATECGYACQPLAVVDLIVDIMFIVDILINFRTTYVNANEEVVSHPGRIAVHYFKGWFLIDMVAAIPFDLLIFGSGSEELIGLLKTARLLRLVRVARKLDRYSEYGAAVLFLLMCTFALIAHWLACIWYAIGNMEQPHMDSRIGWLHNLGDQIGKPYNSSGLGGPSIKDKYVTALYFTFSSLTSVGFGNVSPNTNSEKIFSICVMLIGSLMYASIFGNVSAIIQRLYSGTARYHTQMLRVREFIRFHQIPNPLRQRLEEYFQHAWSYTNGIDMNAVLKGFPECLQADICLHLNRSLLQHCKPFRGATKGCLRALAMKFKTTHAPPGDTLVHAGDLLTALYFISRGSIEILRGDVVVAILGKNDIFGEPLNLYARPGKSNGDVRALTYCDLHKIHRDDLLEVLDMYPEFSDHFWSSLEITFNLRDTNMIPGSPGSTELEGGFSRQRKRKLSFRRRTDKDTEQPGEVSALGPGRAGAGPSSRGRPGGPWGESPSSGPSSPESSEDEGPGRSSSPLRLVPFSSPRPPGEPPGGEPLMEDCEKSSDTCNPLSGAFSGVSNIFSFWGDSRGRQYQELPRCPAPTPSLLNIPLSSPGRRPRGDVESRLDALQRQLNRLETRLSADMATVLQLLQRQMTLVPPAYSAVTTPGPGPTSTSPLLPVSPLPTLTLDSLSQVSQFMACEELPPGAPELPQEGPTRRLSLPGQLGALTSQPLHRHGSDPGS

COc1ccc2nccc(OC[C@@H]3CC[C@@H](NC(=O)c4cc(F)c(Br)c(F)c4)CO3)c2n1
MIC [1]: 252 µM (≈ 128 µg/mL) | MIC [2]: 0.061 µM (≈ 0.031 µg/mL) | MIC [3]: 0.031 µM (≈ 0.0158 µg/mL) | Activity [4]: 99.4% | MIC [5]: 0.031 µM (≈ 0.0158 µg/mL) | Activity [6]: inactive | IC50 [7]: > 30000 nM | MIC [8]: 0.124 µM (≈ 0.063 µg/mL) | IC50 [9]: 365 nM | FC [10]: -0.89 | MIC [11]: 0.128 µg/mL (≈ 0.252 µM) | MIC [12]: 0.031 µg/mL (≈ 0.061 µM) | MIC [13]: > 252 µM | selectivity ratio [14]: ≥ 492 | IC50 [15]: 185 nM | Activity [16]: 5.43 log10CFU/g | LC50 at 114 h [17]: > 25 µg/mL | MIC [18]: > 252 µM | Activity [19]: 89% | Activity [20]: 5.01 log10CFU/g | MIC [21]: > 252 µM | FC [22]: -0.47 | Activity [23]: Dose-Dependent Effect | selectivity ratio [24]: ≥ 953 | IC50 [25]: 59 nM | MIC [26]: 252 µM (≈ 128 µg/mL) | IC50 [27]: 341 nM | MIC [28]: > 252 µM | FC [29]: -3.43 | FC [30]: -3.85 | MIC [31]: 0.016 µg/mL (≈ 0.0315 µM) | MIC [32]: 4.07 µM (≈ 2.07 µg/mL) | Activity [33]: Active | MIC [34]: 0.061 µM (≈ 0.031 µg/mL) | fold change (FC) [35]: 8 | MIC [36]: 252 µM (≈ 128 µg/mL)
